# Published values pooled from the literature.
# Sample: plasma
Compound,test system,setting,endpoint,result
COc1cc2c3c(n(CCCN4CCOCC4)c(=O)c2cc1OC)-c1cc2c(cc1C3=O)OCO2,female beagle dog,"intravenous, 100 mg/m², infusion",Cmax,547 ng/mL
CC[C@@H]1CN(C(=O)NCC(F)(F)F)C[C@@H]1c1cnc2cnc3[nH]ccc3n12,beagle dog,"oral, 1 mg/kg, single dose",CL/F,29.3 mL/min/kg
COCc1nn(Cc2ccc(Cn3ccccc3=O)cc2)cc1C(=O)NCc1c(F)ccc(OC)c1F,male beagle dog,"oral, 1 mg/kg",Cmax,163 ng/mL
Cc1ccc2cncc(N3CCc4c(cc(Cn5ccnc5)cc4-c4cn(C)nc4C(F)(F)F)C3=O)c2c1,male CD-1 mouse,"intravenous, 3 mg/kg",C0,5480 ng/mL
C=CC(=O)Nc1cc(Nc2nccc(Nc3cc(Cl)c(F)cc3C(C)(C)O)n2)c(OC)cc1N1CC[C@@H](N(C)C)C1,beagle dog,"intravenous, 1 mg/kg",clearance,30.9 mL/min/kg
COc1ccc2nc(-c3ccccn3)c(N(C)c3ccc(F)cc3)n2c1,male CD-1 mouse,"oral, 50 mg/kg, fasted",CL/F,917 mL/min/kg
C#Cc1cnc2nc(O)n(C(CC)CC)c2n1,male beagle dog,"intravenous, 1 mg/kg",clearance,4.3 mL/min/kg
C=CC(=O)N1CC2CC(n3nc(-c4ccc(C(=O)Nc5ccccn5)cc4)c4c(N)ncnc43)CC2C1 (stereo not shown),male Wistar rat,"oral, 100 mg/kg",Tmax,4 h
CC(C)(Nc1nc(-c2ccccn2)nc2ccccc12)c1ccccn1,female BALB/c mouse,"intravenous, 1 mg/kg",C0,1800 ng/mL
CNC(=O)c1cc(OC)cc2c(N3CCc4c(cc(Cn5ccnc5)cc4-c4cn(C)nc4C(F)(F)F)C3=O)ccnc12,male CD-1 mouse,"intravenous, 3 mg/kg",C0,8370 ng/mL
CC(C)Oc1c(NC(=O)c2ccc(NC(=O)[C@H](CC(N)=O)NC(=O)c3ccc(NC(=O)c4ccc(C#N)cc4)cc3)cc2)ccc(C(=O)Nc2ccc(C(=O)O)cc2)c1O,male CD-1 mouse,"subcutaneous, 5 mg/kg, single dose",CL/F,163 mL/min/kg
CCn1c(=O)c(-c2cc(NC(=O)Nc3ccccc3)c(F)cc2Br)cc2cnc(NC)cc21,beagle dog,"oral, 5 mg/kg, single dose",Cmax,544 ng/mL
CCc1cc(C(=O)NC)c2nccc(N3CCc4c(cc(Cn5ccnc5)cc4-c4cn(C)nc4C(F)(F)F)C3=O)c2c1,male Sprague-Dawley rat,"oral, 100 mg/kg, single dose",Tmax,1.3 h
CC(C)(C)c1ccc(O)c(CN(Cc2cc(C(C)(C)C)ccc2O)C2CCC(NC(N)=O)CC2)c1 (stereo not shown),male C57BL/6 mouse,"intraperitoneal, 5 mg/kg, single dose",clearance,15.7 mL/min/kg
COc1ccc2c(c1OCc1ccccc1)C[C@@H](C(=O)O)N(C(=O)C(c1ccccc1)c1ccccc1)C2,male beagle dog,"oral, 3 mg/kg",Cmax,2710 ng/mL
COc1ccc2nccc(N3CCc4c(cc(Cn5ccnc5)cc4-c4cn(C)nc4C(F)(F)F)C3=O)c2c1,male CD-1 mouse,"intravenous, 3 mg/kg",C0,3430 ng/mL
